In ChEMBL document CHEMBL1149629 (Bioorg Med Chem, 2007):
The source made the active and inactive calls. The rule behind the calls is not given here.

How the values were obtained:
[1] = target: T1, DNA topoisomerase 1 (Homo sapiens) (UniProt P11387); experiment: Inhibition of topoisomerase 1
T1 sequence (whole entry): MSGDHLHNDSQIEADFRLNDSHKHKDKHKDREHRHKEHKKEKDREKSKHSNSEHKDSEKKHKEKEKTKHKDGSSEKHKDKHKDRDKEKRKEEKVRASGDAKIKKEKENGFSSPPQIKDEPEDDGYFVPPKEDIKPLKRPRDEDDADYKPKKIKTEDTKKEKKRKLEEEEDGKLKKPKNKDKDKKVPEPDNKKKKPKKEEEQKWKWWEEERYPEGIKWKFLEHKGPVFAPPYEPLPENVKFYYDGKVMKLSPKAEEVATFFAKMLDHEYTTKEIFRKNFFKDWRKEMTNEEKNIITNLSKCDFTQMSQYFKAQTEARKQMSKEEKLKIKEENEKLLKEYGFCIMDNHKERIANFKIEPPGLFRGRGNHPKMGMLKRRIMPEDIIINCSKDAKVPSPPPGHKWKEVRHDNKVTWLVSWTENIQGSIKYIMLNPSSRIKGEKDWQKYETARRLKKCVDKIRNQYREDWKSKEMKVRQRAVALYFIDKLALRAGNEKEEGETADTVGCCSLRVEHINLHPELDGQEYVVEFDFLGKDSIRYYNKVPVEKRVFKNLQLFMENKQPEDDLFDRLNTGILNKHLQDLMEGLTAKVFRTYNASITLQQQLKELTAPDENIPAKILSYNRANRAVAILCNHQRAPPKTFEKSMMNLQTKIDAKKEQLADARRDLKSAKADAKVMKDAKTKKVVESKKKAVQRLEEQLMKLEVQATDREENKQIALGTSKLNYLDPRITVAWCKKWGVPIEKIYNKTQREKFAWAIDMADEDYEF

[2] = target: T1, DNA topoisomerase 1 (Homo sapiens); experiment: Inhibition of topoisomerase 1 upto 50 uM
Procedure, shortened: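 DNA relaxation and DNA cleavage assays with topoisomerase I, run following published procedures, with compounds up to 50 µM.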

Homo sapiens [3] = species: Homo sapiens; experiment: Binding affinity to DNA assessed as melting temperature
HT-29 = experiment: Antiproliferative activity against human HT29 cells […] by microculture tetrazolium assay; type: functional, cell-based
Procedure, shortened: (§1)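 Tumor cells (ATCC) grown in RPMI 1640 with 10% fetal calf serum, 2 mM L-glutamine, penicillin/streptomycin, 10 mM HEPES pH 7.4. Continuous exposure to graded concentrations for four doubling times, then MTT added and incubated 4 h at 37 °C. Formazan dissolved in DMSO, optical density read. IC50 = concentration reducing OD by 50% versus untreated controls.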

A549 = experiment: Antiproliferative activity against human A549 cells […] by microculture tetrazolium assay; type: functional, cell-based; procedure, shortened: as §1
L1210 = experiment: Antiproliferative activity against mouse L1210 cells […] by microculture tetrazolium assay; type: functional, cell-based; procedure, shortened: as §1
DU-145 = experiment: Antiproliferative activity against human DU145 cells […] by microculture tetrazolium assay; type: functional, cell-based; procedure, shortened: as §1
[4] = target: T2, Serine/threonine-protein kinase Chk1 (Homo sapiens) (UniProt O14757); experiment: Inhibition of human Chk1 at 10 uM
T2 sequence (whole entry): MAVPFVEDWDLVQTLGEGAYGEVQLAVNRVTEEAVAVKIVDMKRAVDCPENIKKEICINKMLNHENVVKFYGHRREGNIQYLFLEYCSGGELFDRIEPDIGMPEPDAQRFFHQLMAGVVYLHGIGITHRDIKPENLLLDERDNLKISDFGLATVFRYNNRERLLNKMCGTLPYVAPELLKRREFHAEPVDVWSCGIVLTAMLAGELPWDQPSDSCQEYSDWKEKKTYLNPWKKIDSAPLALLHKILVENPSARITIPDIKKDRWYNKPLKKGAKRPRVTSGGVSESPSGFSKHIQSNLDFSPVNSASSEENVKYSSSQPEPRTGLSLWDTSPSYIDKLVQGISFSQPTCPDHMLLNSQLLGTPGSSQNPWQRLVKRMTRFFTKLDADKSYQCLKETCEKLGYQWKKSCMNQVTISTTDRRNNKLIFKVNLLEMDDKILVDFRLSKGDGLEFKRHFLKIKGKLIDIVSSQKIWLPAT
Procedure, shortened: (§2)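 Chk1 from a commercial source or purified as GST–Chk1 from baculovirus-infected Sf9 cells. Assay based on a published method. Percent inhibition determined at 10 µM; IC50 determined for selected compounds.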

Homo sapiens [5] = species: Homo sapiens; experiment: Inhibition of GSK3 at 1 uM
Procedure, shortened: (§3)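 Single-concentration (1 µM) inhibition profiling carried out through a commercial kinase profiler screening service.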

[6] = target: AMP-activated protein kinase, AMPK (Homo sapiens) (UniProt P54646+O43741+P54619+Q9UGJ0+Q9Y478+Q13131+Q9UGI9); experiment: Inhibition of AMPK at 1 uM; type: protein-complex assay; procedure, shortened: as §3
[7] = target: T3, Serine/threonine-protein kinase Chk1 (Homo sapiens, UniProt O14757); experiment: Inhibition of human Chk1; procedure, shortened: as §2
T3 sequence (O14757 whole entry): T2 sequence (whole entry)

[8] = target: Tyrosine-protein kinase Lck (Homo sapiens) (UniProt P06239); experiment: Inhibition of LCK at 1 uM; procedure, shortened: as §3
Tyrosine-protein kinase Lck (Homo sapiens), sequence (P06239 2-509 limits assumed): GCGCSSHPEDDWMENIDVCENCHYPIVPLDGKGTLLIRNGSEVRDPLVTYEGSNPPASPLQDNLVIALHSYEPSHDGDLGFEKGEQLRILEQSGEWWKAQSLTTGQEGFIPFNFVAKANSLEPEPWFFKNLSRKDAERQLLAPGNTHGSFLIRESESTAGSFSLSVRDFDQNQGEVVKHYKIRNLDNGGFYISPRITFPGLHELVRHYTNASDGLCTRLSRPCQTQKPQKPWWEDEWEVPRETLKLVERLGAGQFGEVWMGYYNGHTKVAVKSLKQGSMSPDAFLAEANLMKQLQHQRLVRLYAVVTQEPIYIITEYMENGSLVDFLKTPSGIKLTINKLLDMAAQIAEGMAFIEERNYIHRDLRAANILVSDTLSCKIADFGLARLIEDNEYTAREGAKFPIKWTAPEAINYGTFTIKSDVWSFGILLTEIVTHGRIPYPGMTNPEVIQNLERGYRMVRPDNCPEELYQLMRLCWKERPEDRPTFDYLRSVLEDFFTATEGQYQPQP

Homo sapiens [9] = species: Homo sapiens; experiment: Inhibition of PKA at 1 uM; procedure, shortened: as §3
Homo sapiens [10] = species: Homo sapiens; experiment: Inhibition of CAMK2 at 1 uM; procedure, shortened: as §3
[11] = target: Mitogen-activated protein kinase 1 (Homo sapiens) (UniProt P28482); experiment: Inhibition of MAPK1 at 1 uM; procedure, shortened: as §3
Mitogen-activated protein kinase 1 (Homo sapiens), sequence (P28482 whole entry): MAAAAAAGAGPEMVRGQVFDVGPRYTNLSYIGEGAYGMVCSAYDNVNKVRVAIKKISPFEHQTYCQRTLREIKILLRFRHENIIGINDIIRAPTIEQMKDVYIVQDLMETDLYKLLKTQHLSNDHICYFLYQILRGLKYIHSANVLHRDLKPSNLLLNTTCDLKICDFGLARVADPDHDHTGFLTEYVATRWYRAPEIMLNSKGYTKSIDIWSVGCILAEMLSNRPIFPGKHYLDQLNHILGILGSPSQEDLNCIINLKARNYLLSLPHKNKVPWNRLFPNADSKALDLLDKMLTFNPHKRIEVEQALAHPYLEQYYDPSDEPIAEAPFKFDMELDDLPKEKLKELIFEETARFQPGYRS

[12] = target: Protein kinase C alpha type (Homo sapiens) (UniProt P17252); experiment: Inhibition of PKCalpha at 1 uM; procedure, shortened: as §3
[13] = target: Cyclin-dependent kinase 2 (Homo sapiens) (UniProt P24941); experiment: Inhibition of CDK2/cyclin A at 1 uM; procedure, shortened: as §3
[14] = target: T2, Serine/threonine-protein kinase Chk1 (Homo sapiens); experiment: Inhibition of Chk1 at 1 uM
[15] = target: Ribosomal protein S6 kinase beta-1 (Homo sapiens) (UniProt P23443); experiment: Inhibition of P70S6K at 1 uM; procedure, shortened: as §3
Ribosomal protein S6 kinase beta-1 (Homo sapiens), sequence (P23443 whole entry, looked up): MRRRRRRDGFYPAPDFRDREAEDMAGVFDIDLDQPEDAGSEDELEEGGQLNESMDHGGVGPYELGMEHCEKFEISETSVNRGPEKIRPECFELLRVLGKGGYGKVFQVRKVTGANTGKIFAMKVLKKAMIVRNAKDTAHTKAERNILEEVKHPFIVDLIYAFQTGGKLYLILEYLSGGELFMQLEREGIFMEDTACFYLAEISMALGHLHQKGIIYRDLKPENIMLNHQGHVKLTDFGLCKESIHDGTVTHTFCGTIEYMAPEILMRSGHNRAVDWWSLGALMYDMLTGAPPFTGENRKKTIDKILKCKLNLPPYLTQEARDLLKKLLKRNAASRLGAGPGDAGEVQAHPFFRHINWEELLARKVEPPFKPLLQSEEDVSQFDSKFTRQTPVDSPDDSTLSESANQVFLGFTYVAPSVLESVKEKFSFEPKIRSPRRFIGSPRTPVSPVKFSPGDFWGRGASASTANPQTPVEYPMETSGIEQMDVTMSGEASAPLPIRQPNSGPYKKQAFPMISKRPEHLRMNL

[16] = target: MAP kinase-activated protein kinase 2 (Homo sapiens) (UniProt P49137); experiment: Inhibition of MAPKAPK2 at 1 uM; procedure, shortened: as §3
MAP kinase-activated protein kinase 2 (Homo sapiens), sequence (P49137 whole entry, looked up): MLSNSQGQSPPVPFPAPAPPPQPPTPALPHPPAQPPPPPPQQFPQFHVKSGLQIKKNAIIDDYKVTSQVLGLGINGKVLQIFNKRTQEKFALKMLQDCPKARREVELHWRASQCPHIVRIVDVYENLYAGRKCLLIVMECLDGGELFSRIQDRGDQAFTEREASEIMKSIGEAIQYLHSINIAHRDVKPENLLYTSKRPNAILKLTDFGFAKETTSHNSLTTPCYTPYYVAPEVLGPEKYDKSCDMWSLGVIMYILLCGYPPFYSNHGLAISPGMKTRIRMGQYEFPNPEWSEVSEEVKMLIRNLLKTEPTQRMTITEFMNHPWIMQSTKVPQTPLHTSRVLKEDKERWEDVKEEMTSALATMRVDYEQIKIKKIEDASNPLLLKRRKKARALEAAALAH

[17] = target: Protein kinase C beta type (Homo sapiens) (UniProt P05771); experiment: Inhibition of PKCbeta at 1 uM; procedure, shortened: as §3
Protein kinase C beta type (Homo sapiens), sequence (P05771 2-671 limits assumed): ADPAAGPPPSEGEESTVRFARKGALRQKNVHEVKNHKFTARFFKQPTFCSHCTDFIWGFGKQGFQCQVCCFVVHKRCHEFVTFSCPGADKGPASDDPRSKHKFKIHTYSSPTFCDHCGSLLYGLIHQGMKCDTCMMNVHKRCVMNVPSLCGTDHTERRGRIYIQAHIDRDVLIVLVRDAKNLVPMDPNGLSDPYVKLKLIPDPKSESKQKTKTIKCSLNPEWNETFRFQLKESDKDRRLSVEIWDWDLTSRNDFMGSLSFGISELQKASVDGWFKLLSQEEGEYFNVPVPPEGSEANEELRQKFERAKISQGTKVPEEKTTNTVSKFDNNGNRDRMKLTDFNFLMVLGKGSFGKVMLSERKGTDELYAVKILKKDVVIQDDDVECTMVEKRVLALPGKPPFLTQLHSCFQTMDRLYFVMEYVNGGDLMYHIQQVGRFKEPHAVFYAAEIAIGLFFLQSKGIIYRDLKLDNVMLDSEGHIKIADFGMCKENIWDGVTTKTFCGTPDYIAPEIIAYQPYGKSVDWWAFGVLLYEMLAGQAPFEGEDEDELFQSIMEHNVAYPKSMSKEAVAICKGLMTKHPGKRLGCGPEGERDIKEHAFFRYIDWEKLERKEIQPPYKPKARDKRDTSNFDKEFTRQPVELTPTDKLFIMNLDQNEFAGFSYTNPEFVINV

Homo sapiens [18] = species: Homo sapiens; experiment: Inhibition of CK1 at 1 uM; procedure, shortened: as §3
Homo sapiens [19] = species: Homo sapiens; experiment: Inhibition of FGFR3 at 1 uM; procedure, shortened: as §3
[20] = target: T4, Protein kinase C epsilon type (Homo sapiens) (UniProt Q02156); experiment: Inhibition of PKCepsilon at 1 uM; procedure, shortened: as §3
T4 sequence (whole entry): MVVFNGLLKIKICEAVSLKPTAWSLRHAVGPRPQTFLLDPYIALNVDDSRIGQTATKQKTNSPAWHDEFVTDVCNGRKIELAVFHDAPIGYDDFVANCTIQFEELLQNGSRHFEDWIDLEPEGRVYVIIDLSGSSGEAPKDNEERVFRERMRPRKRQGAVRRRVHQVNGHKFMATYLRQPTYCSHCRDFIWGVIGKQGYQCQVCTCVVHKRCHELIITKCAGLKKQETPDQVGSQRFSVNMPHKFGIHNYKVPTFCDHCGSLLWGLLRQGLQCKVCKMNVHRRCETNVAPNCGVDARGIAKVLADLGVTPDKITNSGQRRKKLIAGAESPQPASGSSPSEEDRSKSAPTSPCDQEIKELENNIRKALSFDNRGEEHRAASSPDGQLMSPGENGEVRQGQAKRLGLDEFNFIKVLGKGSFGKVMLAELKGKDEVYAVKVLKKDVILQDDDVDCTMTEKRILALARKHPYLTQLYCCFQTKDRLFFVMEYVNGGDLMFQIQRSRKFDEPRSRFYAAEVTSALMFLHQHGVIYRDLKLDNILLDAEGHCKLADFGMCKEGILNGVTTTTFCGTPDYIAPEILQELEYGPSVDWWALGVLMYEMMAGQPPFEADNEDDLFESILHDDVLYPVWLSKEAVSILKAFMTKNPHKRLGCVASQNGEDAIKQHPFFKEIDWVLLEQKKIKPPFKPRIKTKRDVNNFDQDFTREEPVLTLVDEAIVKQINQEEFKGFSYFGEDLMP

[21] = target: Proto-oncogene tyrosine-protein kinase Src (Homo sapiens) (UniProt P12931); experiment: Inhibition of Src tyrosine kinase at 1 uM after 20 mins
Proto-oncogene tyrosine-protein kinase Src (Homo sapiens), sequence (P12931 2-536 limits assumed): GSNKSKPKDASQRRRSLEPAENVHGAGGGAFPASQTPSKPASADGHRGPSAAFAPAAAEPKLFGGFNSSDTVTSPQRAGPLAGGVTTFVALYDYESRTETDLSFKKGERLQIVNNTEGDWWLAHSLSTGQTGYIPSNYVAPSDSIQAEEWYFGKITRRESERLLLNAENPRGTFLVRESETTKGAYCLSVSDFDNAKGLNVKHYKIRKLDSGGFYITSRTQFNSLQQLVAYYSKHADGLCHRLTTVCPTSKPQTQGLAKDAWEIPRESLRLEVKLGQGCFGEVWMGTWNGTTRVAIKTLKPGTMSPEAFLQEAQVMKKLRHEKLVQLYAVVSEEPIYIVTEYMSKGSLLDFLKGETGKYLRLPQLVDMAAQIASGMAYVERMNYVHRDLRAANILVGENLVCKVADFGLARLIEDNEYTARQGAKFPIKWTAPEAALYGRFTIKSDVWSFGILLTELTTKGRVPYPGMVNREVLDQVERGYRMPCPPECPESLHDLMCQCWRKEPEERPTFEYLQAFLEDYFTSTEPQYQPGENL

SMILES | Activity [1] | Activity [2] | Activity (Homo sapiens [3]) | IC50 (HT-29) | IC50 (A549) | IC50 (L1210) | IC50 (DU-145) | inhibition [4] | IC50 [7] | other results
CN1C(=O)c2c(c3c4ccccc4[nH]c3c3cc[nH]c23)C1=O | inactive | inactive | inactive | 5.9 µM | 47.1 µM | 4.9 µM | 1.9 µM | 43.1% | – | –
O=C1NC(=O)c2c1c1c3cc(Br)ccc3[nH]c1c1cccn21 | – | – | – | 29 µM | 20.9 µM | 12.5 µM | 21.7 µM | 87.9% | 66 nM | % activity (Homo sapiens [5]): 44%; % activity [6]: 46%; % activity [8]: 91%; % activity (Homo sapiens [9]): 103%; % activity (Homo sapiens [10]): 55%; % activity [11]: 88%; % activity [12]: 85%; % activity [13]: 88%; % activity [14]: 14%; % activity [15]: 26%; % activity [16]: 99%; % activity [17]: 98%; % activity (Homo sapiens [18]): 104%; % activity (Homo sapiens [19]): 50%; % activity [20]: 90%; inhibition [21]: 22.3%
CN1C(=O)c2c(n3cncc3c3c2c2cccnc2n3[C@@H]2O[C@H](CO)[C@@H](O)[C@H](O)[C@H]2O)C1=O | – | – | – | 52.5 µM | 78.5 µM | > 100 µM | 56.1 µM | 15.1% | – | –
CN1C(=O)c2c(n3cccc3c3[nH]c4ccc(OCc5ccccc5)cc4c23)C1=O | inactive | inactive | inactive | 35.9 µM | 20 µM | 42.7 µM | 22.7 µM | 10.3% | – | –
CN1C(=O)c2c(n3cccc3c3[nH]c4ccccc4c23)C1=O | inactive | inactive | inactive | > 100 µM | > 100 µM | 33 µM | 1.2 µM | – | – | –
O=C1NC(=O)c2c1c1c3cccnc3[nH]c1c1cccn21 | – | – | – | 17.1 µM | 19.7 µM | 29.2 µM | 4.6 µM | 76.6% | 3600 nM | –
CN1C(=O)c2c(n3ccnc3c3c2c2cccnc2n3[C@@H]2O[C@H](CO)[C@@H](O)[C@H](O)[C@H]2O)C1=O | inactive | inactive | inactive | 53 µM | 128 µM | > 100 µM | 64.8 µM | 10.7% | – | –
O=C1NC(=O)c2c1c1[nH]cnc1c1[nH]c3ccccc3c21 [GRANULATIMIDE] | – | – | – | – | 11.4 µM | – | 2.8 µM | 93.9% | 80 nM | –
O=C1NC(=O)c2c1c1c3cc(Cl)ccc3[nH]c1c1cccn21 | inactive | inactive | inactive | 30.4 µM | 28.9 µM | 14.7 µM | 27.4 µM | 95.4% | 89 nM | % activity (Homo sapiens [5]): 39%; % activity [6]: 29%; % activity [8]: 92%; % activity (Homo sapiens [9]): 98%; % activity (Homo sapiens [10]): 40%; % activity [11]: 98%; % activity [12]: 75%; % activity [13]: 69%; % activity [14]: 6%; % activity [15]: 51%; % activity [16]: 75%; % activity [17]: 79%; % activity (Homo sapiens [18]): 94%; % activity (Homo sapiens [19]): 32%; % activity [20]: 86%; inhibition [21]: 22.1%
O=C1NC(=O)c2c1c1c3ccccc3[nH]c1c1cccn21 | inactive | inactive | inactive | 3.3 µM | 2 µM | 3.1 µM | 1.4 µM | 85% | 24 nM | inhibition [21]: 32.5%
CN1C(=O)c2c(n3cncc3c3[nH]c4ncccc4c23)C1=O | – | – | – | 9.7 µM | 7.4 µM | 8.8 µM | 13.5 µM | 11.6% | – | –
CN1C(=O)c2c(n3cccc3c3[nH]c4ccc(Br)cc4c23)C1=O | – | – | – | 88.3 µM | 67 µM | 48.7 µM | > 100 µM | 7.1% | – | –
O=C1NC(=O)c2c1c1c3ccccc3[nH]c1n1cncc21 [ISOGRANULATIMIDE] | – | – | – | – | 18.1 µM | – | 13.1 µM | – | 440 nM | –
O=C1NC(=O)c2c1c1c3cc(OCc4ccccc4)ccc3[nH]c1c1cccn21 | – | – | – | 13.7 µM | 23.2 µM | 27 µM | – | 54.8% | 640 nM | –
CN1C(=O)c2c(n3cccc3c3[nH]c4ccc(O)cc4c23)C1=O | – | – | – | 26.5 µM | 8.8 µM | 5.4 µM | – | 54.1% | – | –
CN1C(=O)c2c(n3ccnc3c3[nH]c4ncccc4c23)C1=O | inactive | inactive | – | 30.6 µM | 35.6 µM | 43.5 µM | 7.4 µM | 36.1% | – | –
O=C1NC(=O)c2c1c1c3cc(O)ccc3[nH]c1c1cccn21 | – | – | – | 27.8 µM | 16.1 µM | 4.5 µM | 15.1 µM | 95.8% | 16 nM | inhibition [21]: 1.2%
CN1C(=O)c2c(n3cccc3c3[nH]c4ccc(Cl)cc4c23)C1=O | inactive | inactive | inactive | 63.2 µM | 68.3 µM | 41.2 µM | – | 55.6% | – | –
